How the values were obtained:
NIH3T3 [1] = experiment: Cytotoxicity on 3T3 fibroblasts (3T3F) murine cell line (O.D.=0.131+/-0.014); type: functional; conditions: Mus musculus, read-out: TC50 (the source's name)
C8166 [2] = experiment: (§1) Selectivity index was determined in C8166 cells; type: functional, Homo sapiens
Outline: (§2)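 C8166 CD4+ T-cell line (HTLV-I genome, only tat expressed) acutely infected with lymphocytotropic HIV-1 IIIB. […] Read-out is HIV-p24 antigen in supernatants. AZT positive control was run at the same time. SI = IC50/EC50.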

C8166 [3] = experiment: (§3) Concentration which results in 50% survival of uninfected untreated control C8166 cells (cytotoxicity of the compound); type: functional, cell-based; conditions: Homo sapiens
Outline: (§4)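 Toxicity in uninfected C8166 cells by MTT reduction to formazan, read spectrophotometrically.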

[4] = system: Human immunodeficiency virus 1; experiment: Concentration which produces a 50% survival of HIV-1 infected cells relative to uninfected control C8166 cells; type: functional, organism-based; conditions: Human immunodeficiency virus 1, C8166
Daudi [5] = experiment: Cytotoxicity on Daudi Human(DH) cell line (O.D.=0.129+/-0.018); type: functional; conditions: read-out: TC50 (the source's name)
Mus musculus [6] = species on record: Mus musculus; experiment: Cytotoxicity on NSO murine cell line (O.D.=0.125+/-0.015); type: functional; conditions: read-out: TC50 (the source's name)
[7] = target: T1, Human immunodeficiency virus type 1 reverse transcriptase (Human immunodeficiency virus 1, UniProt Q72547); experiment: Inhibition of HIV-1 Mutant HIV-1 RT enzymes containing the single amino acid substitution […]
[8] = target: Human immunodeficiency virus type 1 reverse transcriptase (Human immunodeficiency virus 1, UniProt Q72547, V106A); experiment: Inhibition of HIV-1 Mutant HIV-1 RT enzymes containing the single amino acid substitution V106A
[9] = target: Human immunodeficiency virus type 1 reverse transcriptase (Human immunodeficiency virus 1, UniProt Q72547, Y181I); experiment: Inhibition of HIV-1 Mutant HIV-1 RT enzymes containing the single amino acid substitution Y181I
[10] = target: Human immunodeficiency virus type 1 reverse transcriptase (Human immunodeficiency virus 1, UniProt Q72547, Y188L); experiment: Inhibition of HIV-1 Mutant HIV-1 RT enzymes containing the single amino acid substitution Y188L
[11] = Cytotoxicity on normal human lymphocytes(HL) (O.D.=0.114+/-0.01); type: functional; conditions: read-out: TC50 (the source's name)
[12] = target: Human immunodeficiency virus type 1 reverse transcriptase (Human immunodeficiency virus 1, UniProt Q72547, K103N); experiment: Inhibition of HIV-1 Mutant HIV-1 RT enzymes containing the single amino acid substitution K103N
[13] = as §1; type: functional; outline: as §2
C8166 [14] = experiment: as §3; type: cell-based; conditions: Homo sapiens; outline: as §4
[15] = target: T1, Human immunodeficiency virus type 1 reverse transcriptase; experiment: Inhibition of HIV-1 wild-type RT
NIH3T3 [16] = experiment: Cytotoxicity against 3T3 fibroblasts (3T3F) murine cell line (O.D.=0.131+/-0.014); type: functional; conditions: Mus musculus, read-out: TC50 (the source's name)
Daudi [17] = experiment: Cytotoxicity against Daudi Human(DH) cell line (O.D.=0.129+/-0.018); type: functional; conditions: read-out: TC50 (the source's name)
Mus musculus [18] = species on record: Mus musculus; experiment: Cytotoxicity against NSO murine cell line (O.D.=0.125+/-0.015); type: functional; conditions: read-out: TC50 (the source's name)
[19] = Cytotoxicity against normal human lymphocytes(HL) (O.D.=0.114+/-0.01); conditions: read-out: TC50 (the source's name)

| SMILES | EC50 [4] [µM] | Ki [7] [µM] | Ki [8] [µM] | Ki [9] [µM] | Ki [10] [µM] | Ki [12] [µM] | Ki [15] [µM] | other results |
| --- | --- | --- | --- | --- | --- | --- | --- | --- |
| S=C(NCCOc1nc2cc(Cl)ccc2n2cccc12)Nc1ccc(Br)cn1 | 0.025 | 0.12 | 0.12 | 0.09 | 0.1 | 0.21 |  | CC50 (NIH3T3 [1]): > 1000 µM; SI (C8166 [2]): 3720; IC50 (C8166 [3]): 93 µM; CC50 (Daudi [5]): > 1000 µM; CC50 (Mus musculus [6]): > 1000 µM; CC50 [11]: > 1000 µM |
| CC(C)=CCN1Cc2c(Cl)ccc3[nH]c(=S)n(c23)C[C@@H]1C [TIVIRAPINE] | 0.03 |  |  |  |  |  |  | SI [13]: 1670; IC50 (C8166 [14]): 50 µM |
| O=c1c2cccn2c2c(F)cc(F)cc2n1CCNC(=S)Nc1ccc(Br)cn1 |  | 0.1 | 0.03 | 1.6 | 0.45 |  | 0.022 |  |
| Cc1cc2nc(OCCNC(=S)Nc3ccc(Br)cn3)c3cccn3c2cc1C |  | 0.5 | 0.15 | 0.66 | 1.5 | 0.45 | 0.22 |  |
| O=c1c2cccn2c2ccccc2n1CCNC(=S)Nc1ccc(Br)cn1 | 0.38 | 0.105 | 0.112 | 4 | 2.5 | 0.1 | 0.058 | CC50 (NIH3T3 [16]): 800 µM; CC50 (Daudi [17]): 800 µM; CC50 (Mus musculus [18]): 800 µM; CC50 [19]: 800 µM; IC50 (C8166 [14]): 17 µM |
| O=c1n(CCNC(=S)Nc2ccc(Br)cn2)c2ccccc2c2ccnn12 |  | 0.1 | 0.33 | 0.52 | 0.4 | 0.021 | 0.015 |  |
| S=C(NNc1nc2ccccc2n2cccc12)Nc1ccc(Br)cn1 |  |  |  |  |  |  | 1.9 |  |
| O=C(NNc1nc2ccccc2n2cccc12)c1ccccn1 |  |  |  |  |  |  | 4 |  |
